{"source": "ChEMBL document CHEMBL1126267", "about": "“A novel synthesis and potent antiinflammatory activity of 4-hydroxy-2(1H)-oxo-1-phenyl-1,8-naphthyridine-3-carboxamides” (1992)", "assay_type_in_all_cases": "functional", "conditions_in_all_cases": "route oral", "key": {"[1]": {"test_system": "Rattus norvegicus", "assay": "Inhibition of carrageenan-induced rat's paw edema (CPE) after peroral administration of 100 mg/kg dose.", "in_short": "(§1)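 Male Wistar rats (about 150 g) were dosed orally with compound suspended in 5% arabic gum, 1 h before a subplantar hind-paw injection of 0.1 mL saline. The irritant was 1% zymosan for 33 or 1% λ-carrageenin for 34. Paw volume was measured by plethysmograph before dosing and at 4 h (zymosan) or 3 h (carrageenin). Swelling is relative to initial volume, as mean ± SEM. % inhibition is versus the control group's mean swelling.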"}, "[2]": {"test_system": "Rattus norvegicus", "assay": "Antiinflammatory activity on Zymosan-induced rat's paw edema(ZPE) after peroral administration of 100 mg/kg dose with control swelling of 62.8%", "in_short": "(§2)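 Male Wistar rats weighing about 150 g were dosed orally with compound suspended in 5% arabic gum. 1 h later, 1% zymosan in 0.1 mL saline was injected subplantarly into the hind paw. Paw volume was measured by plethysmograph before dosing and 4 h after zymosan, with edema as the volume difference. Inhibition % was derived from mean swelling versus the control group.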"}, "[3]": {"test_system": "Rattus norvegicus", "assay": "Compound was tested for the inhibition of rat reversed passive Arthus pleurisy after peroral administration of 100 mg/kg dose at 4.47*10e6 no of cells with 5.72*10e6 cells of control", "in_short": "(§3)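 Male Wistar rats (about 250 g) under ether received 0.2 mL rabbit anti-egg-albumin antiserum intrapleurally. Thirty min later they got 15 mg EA/100 g body weight in 0.1 mL saline iv. Compounds were given orally beforehand. Rats were killed 4.5 h after induction and the thoracic cavity rinsed with 5 mL saline. Exudate volume and infiltrated cell count were read as mean ± SE. % inhibition is versus control.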"}, "[4]": {"test_system": "Rattus norvegicus", "assay": "Inhibition of Zymosan-induced rat's paw edema(ZPE) after peroral administration of 100 mg/kg dose.", "in_short": "as §1"}, "[5]": {"test_system": "Rattus norvegicus", "assay": "Compound was tested for the inhibition of rat reversed passive Arthus pleurisy after peroral administration of 100 mg/kg dose at 0.8 mL of exudate volume with 0.84 mL of control (injected intrapleurally)", "in_short": "(§4)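 Male Wistar rats (about 250 g) were given compound orally before the antiserum. Under ether anesthesia, 0.2 mL rabbit anti-egg albumin antiserum was injected intrapleurally. After 30 min, egg albumin (15 mg/100 g body weight in 0.1 mL saline) was given iv. Rats were killed 4.5 h later and the thoracic cavity was rinsed with 5 mL saline. Exudate volume and infiltrated cell number were measured, with inhibition % versus controls as mean ± SEM.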"}, "[6]": {"test_system": "Rattus norvegicus", "assay": "Antiinflammatory activity on Carrageenan rat's paw edema(CPE) after peroral administration of 100 mg/kg dose with control swelling of 68.1%"}, "[7]": {"test_system": "Rattus norvegicus", "assay": "Compound was tested for the inhibition of rat reversed passive Arthus pleurisy after peroral administration of 100 mg/kg dose at 0.71 mL of exudate volume with 0.84 mL of control (injected intrapleurally)", "in_short": "as §4"}, "[8]": {"test_system": "Rattus norvegicus", "assay": "Compound was tested for the inhibition of rat reversed passive Arthus pleurisy after peroral administration of 100 mg/kg dose at 4.4*10e6 no of cells with 5.72*10e6 cells of control", "in_short": "as §3"}, "[9]": {"test_system": "Rattus norvegicus", "assay": "Antiinflammatory activity on Carrageenan rat's paw edema(CPE) after peroral administration of 100 mg/kg dose with control swelling of 64.2%"}, "[10]": {"test_system": "Rattus norvegicus", "assay": "Antiinflammatory activity on Zymosan-induced rat's paw edema(ZPE) after peroral administration of 100 mg/kg dose with control swelling of 71.7%", "in_short": "as §2"}, "[11]": {"test_system": "Rattus norvegicus", "assay": "Antiinflammatory activity on Zymosan-induced rat's paw edema(ZPE) after peroral administration of 100 mg/kg dose with control swelling of 62.0%", "in_short": "as §2"}, "[12]": {"test_system": "Rattus norvegicus", "assay": "Antiinflammatory activity on Carrageenan rat's paw edema(CPE) after peroral administration of 100 mg/kg dose with control swelling of 74.7%"}, "[13]": {"test_system": "Rattus norvegicus", "assay": "Compound was tested for the inhibition of rat reversed passive Arthus pleurisy after peroral administration of 100 mg/kg dose at 1.52*10e6 no of cells with 3.24*10e6 cells of control", "in_short": "as §4"}, "[14]": {"test_system": "Rattus norvegicus", "assay": "Compound was tested for the inhibition of rat reversed passive Arthus pleurisy after peroral administration of 100 mg/kg dose at 0.12 mL of exudate volume with 0.68 mL of control (injected intrapleurally)", "in_short": "as §4"}, "[15]": {"test_system": "Rattus norvegicus", "assay": "Compound was tested for the inhibition of rat reversed passive Arthus pleurisy after peroral administration of 30 mg/kg dose at 2.79*10e6 no of cells with 3.24*10e6 cells of control", "in_short": "as §3"}, "[16]": {"test_system": "Rattus norvegicus", "assay": "Antiinflammatory activity on Carrageenan rat's paw edema(CPE) after peroral administration of 100 mg/kg dose with control swelling of 69.9%"}, "[17]": {"test_system": "Rattus norvegicus", "assay": "Compound was tested for the inhibition of rat reversed passive Arthus pleurisy after peroral administration of 10 mg/kg dose at 3.18*10e6 no of cells with 3.24*10e6 cells of control", "in_short": "as §4"}, "[18]": {"test_system": "Rattus norvegicus", "assay": "Compound was tested for the inhibition of rat reversed passive Arthus pleurisy after peroral administration of 3 mg/kg dose at 3.17*10e6 no of cells with 3.24*10e6 cells of control", "in_short": "as §3"}, "[19]": {"test_system": "Rattus norvegicus", "assay": "Compound was tested for the inhibition of arachidonic acid-induced rat's paw edema(APE) after peroral administration of 30 mg/kg dose with control swelling of 33.8%", "in_short": "(§5)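 Test: arachidonic acid paw edema in male Wistar rats of about 150 g. Oral dosing in 5% arabic gum came 1 h before subplantar injection of 1% arachidonic acid sodium salt in 0.1 mL saline into the hind paw. Plethysmograph paw volume was read before dosing and 1 h post-irritant, and edema = volume difference. % inhibition was taken from mean swelling against controls.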"}, "[20]": {"test_system": "Rattus norvegicus", "assay": "Compound was tested for the inhibition of rat reversed passive Arthus pleurisy after peroral administration of 30 mg/kg dose at 0.33 mL of exudate volume with 0.68 mL of control (injected intrapleurally)", "in_short": "as §3"}, "[21]": {"test_system": "Rattus norvegicus", "assay": "Antiinflammatory activity on Zymosan-induced rat's paw edema(ZPE) after peroral administration of 30 mg/kg dose with control swelling of 66.9%", "in_short": "as §2"}, "[22]": {"test_system": "Rattus norvegicus", "assay": "Compound was tested for the inhibition of Carrageenan rat's paw edema(CPE) after peroral administration of 30 mg/kg dose"}, "[23]": {"test_system": "Rattus norvegicus", "assay": "Compound was tested for the inhibition of arachidonic acid-induced rat's paw edema(APE) after peroral administration of 100 mg/kg dose", "in_short": "as §5"}, "[24]": {"test_system": "Rattus norvegicus", "assay": "Antiinflammatory activity on Zymosan-induced rat's paw edema(ZPE) after peroral administration of 100 mg/kg dose with control swelling of 66.9%", "in_short": "as §2"}, "[25]": {"test_system": "Rattus norvegicus", "assay": "Compound was tested for the inhibition of rat reversed passive Arthus pleurisy after peroral administration of 3 mg/kg dose at 0.6 mL of exudate volume with 0.68 mL of control (injected intrapleurally)", "in_short": "as §3"}, "[26]": {"test_system": "Rattus norvegicus", "assay": "Compound was tested for the inhibition of arachidonic acid-induced rat's paw edema(APE) after peroral administration of 100 mg/kg dose with control swelling of 51.6%", "in_short": "as §5"}, "[27]": {"test_system": "Rattus norvegicus", "assay": "Compound was tested for the inhibition of rat reversed passive Arthus pleurisy after peroral administration of 10 mg/kg dose at 0.44 mL of exudate volume with 0.68 mL of control (injected intrapleurally)", "in_short": "as §4"}, "[28]": {"test_system": "Rattus norvegicus", "assay": "Antiinflammatory activity on Carrageenan rat's paw edema(CPE) after peroral administration of 30 mg/kg dose"}, "[29]": {"test_system": "Rattus norvegicus", "assay": "Compound was tested for the inhibition of arachidonic acid-induced rat's paw edema(APE) after peroral administration of 30 mg/kg dose", "in_short": "as §5"}, "[30]": {"test_system": "Rattus norvegicus", "assay": "Compound was tested for the inhibition of Zymosan-induced rat's paw edema(ZPE) after peroral administration of 30 mg/kg dose", "in_short": "as §2"}, "[31]": {"test_system": "Rattus norvegicus", "assay": "Compound was tested for the inhibition of rat reversed passive Arthus pleurisy after peroral administration of 100 mg/kg dose at 4.81*10e6 no of cells with 5.72*10e6 cells of control", "in_short": "as §3"}}, "data": [{"smiles": "COc1ccc(NC(=O)c2c(O)c3cccnc3n(-c3ccccc3)c2=O)cc1", "values": [{"measurement": "inhibition in vivo at 100 mg/kg", "setting": "[1]", "result": -1.9, "unit": "%"}, {"measurement": "Swelling", "setting": "[2]", "result": 62.6, "unit": "%"}, {"measurement": "inhibition in vivo at 100 mg/kg", "setting": "[3]", "result": 25.4, "unit": "%"}, {"measurement": "inhibition in vivo at 100 mg/kg", "setting": "[4]", "result": 0.3, "unit": "%"}, {"measurement": "inhibition in vivo at 100 mg/kg", "setting": "[5]", "result": 5.1, "unit": "%"}, {"measurement": "Swelling", "setting": "[6]", "result": 69.4, "unit": "%"}]}, {"smiles": "COc1ccccc1NC(=O)c1c(O)c2cccnc2n(-c2ccccc2)c1=O", "values": [{"measurement": "inhibition in vivo at 100 mg/kg", "setting": "[1]", "result": -10.1, "unit": "%"}, {"measurement": "inhibition in vivo at 100 mg/kg", "setting": "[7]", "result": 16.7, "unit": "%"}, {"measurement": "inhibition in vivo at 100 mg/kg", "setting": "[4]", "result": 8.1, "unit": "%"}, {"measurement": "inhibition in vivo at 100 mg/kg", "setting": "[8]", "result": 26.8, "unit": "%"}, {"measurement": "Swelling", "setting": "[9]", "result": 70.7, "unit": "%"}, {"measurement": "Swelling", "setting": "[10]", "result": 65.9, "unit": "%"}]}, {"smiles": "CCOC(=O)c1c(O)c2cccnc2n(-c2ccccc2)c1=O", "values": [{"measurement": "inhibition in vivo at 100 mg/kg", "setting": "[1]", "result": 15.5, "unit": "%"}, {"measurement": "inhibition in vivo at 100 mg/kg", "setting": "[4]", "result": 23.5, "unit": "%"}, {"measurement": "Swelling", "setting": "[11]", "result": 47.2, "unit": "%"}, {"measurement": "Swelling", "setting": "[12]", "result": 63.1, "unit": "%"}]}, {"smiles": "O=C(Cn1c(=O)sc2ccc(Cl)cc21)N1CCN(CCO)CC1", "note": "[TIARAMIDE]", "values": [{"measurement": "inhibition in vivo at 100 mg/kg", "setting": "[13]", "result": 67.2, "unit": "%"}, {"measurement": "inhibition in vivo at 100 mg/kg", "setting": "[14]", "result": 94.9, "unit": "%"}, {"measurement": "inhibition in vivo at 100 mg/kg", "setting": "[1]", "result": 13.3, "unit": "%"}, {"measurement": "inhibition in vivo at 30 mg/kg", "setting": "[15]", "result": 9.8, "unit": "%"}, {"measurement": "Swelling", "setting": "[16]", "result": 60.6, "unit": "%"}, {"measurement": "inhibition in vivo at 10 mg/kg", "setting": "[17]", "result": 2.3, "unit": "%"}, {"measurement": "inhibition in vivo at 3 mg/kg", "setting": "[18]", "result": 2.7, "unit": "%"}, {"measurement": "inhibition in vivo at 100 mg/kg", "setting": "[4]", "result": 23, "unit": "%"}, {"measurement": "Swelling", "setting": "[19]", "result": 32.1, "unit": "%"}, {"measurement": "inhibition in vivo at 30 mg/kg", "setting": "[20]", "result": 59.3, "unit": "%"}, {"measurement": "Swelling", "setting": "[21]", "result": 56.8, "unit": "%"}, {"measurement": "inhibition in vivo at 30 mg/kg", "setting": "[22]", "result": 8.4, "unit": "%"}, {"measurement": "inhibition in vivo at 100 mg/kg", "setting": "[23]", "result": 48.3, "unit": "%"}, {"measurement": "Swelling", "setting": "[24]", "result": 51.5, "unit": "%"}, {"measurement": "inhibition in vivo at 3 mg/kg", "setting": "[25]", "result": 13.6, "unit": "%"}, {"measurement": "Swelling", "setting": "[26]", "result": 26.7, "unit": "%"}, {"measurement": "inhibition in vivo at 10 mg/kg", "setting": "[27]", "result": 40.7, "unit": "%"}, {"measurement": "Swelling", "setting": "[28]", "result": 64, "unit": "%"}, {"measurement": "inhibition in vivo at 30 mg/kg", "setting": "[29]", "result": 5, "unit": "%"}, {"measurement": "inhibition in vivo at 30 mg/kg", "setting": "[30]", "result": 15.1, "unit": "%"}]}, {"smiles": "O=C(Nc1ccc([N+](=O)[O-])cc1)c1c(O)c2cccnc2n(-c2ccccc2)c1=O", "values": [{"measurement": "inhibition in vivo at 100 mg/kg", "setting": "[1]", "result": -25.8, "unit": "%"}, {"measurement": "inhibition in vivo at 100 mg/kg", "setting": "[7]", "result": 16.7, "unit": "%"}, {"measurement": "Swelling", "setting": "[2]", "result": 67.6, "unit": "%"}, {"measurement": "inhibition in vivo at 100 mg/kg", "setting": "[4]", "result": -7.6, "unit": "%"}, {"measurement": "inhibition in vivo at 100 mg/kg", "setting": "[31]", "result": 18.5, "unit": "%"}, {"measurement": "Swelling", "setting": "[6]", "result": 85.7, "unit": "%"}]}]}
